The text below walks through data of ChEMBL document CHEMBL2157900, “Design, synthesis and in vitro activities on anti-platelet aggregation of 4-methoxybenzene-1,3-isophthalamides” (Bioorg Med Chem Lett, 2012).

One assay deals with Platelet. As to the kind of experiment: Ratio of picotamide IC50 to compound IC50 for rat platelet rich plasma assessed as inhibition of ADP-induced platelet aggregation. Type of assay: functional.
As for `COc1ccc(C(=O)Nc2ccccc2Cc2ccccc2)cc1C(=O)Nc1ccccc1Cc1ccccc1`, the “Ratio IC50” value was found to be 10.

Test system in another assay: not listed separately
As to the kind of experiment: Antiplatelet activity against rat platelet rich plasma assessed as inhibition of ADP-induced platelet aggregation after 2 mins by Born test method. Type of assay: functional. Put shortly: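 Rat blood was collected into 3.8% sodium citrate (1:9, v/v). Platelet-rich plasma was obtained by centrifugation at room temperature for 10 min (500–800 rpm). Platelet-poor plasma, made by spinning PRP at room temperature for 15 min (3000 rpm), set zero. Compound was incubated with PRP for 2 min, then aggregation was stimulated with ADP and read on an aggregometer. Results are given as percentage inhibition and IC50.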
For the molecule `COc1ccc(C(=O)Nc2ccc(Br)cc2)cc1C(=O)Nc1ccc(Br)cc1`, the IC50 worked out at 510 nM.

Turning to `COc1ccc(C(=O)Nc2ccc(F)cc2)cc1C(=O)Nc1ccc(F)cc1`, the IC50 was found to be 600 nM.

Regarding `COc1ccc(C(=O)Nc2ccccc2I)cc1C(=O)Nc1ccccc1I`, the IC50 is 300 nM.

As for `CCCCOc1ccc(NC(=O)c2ccc(OC)c(C(=O)Nc3ccc(OCCCC)cc3)c2)cc1`, the concentration for half-maximal inhibition (IC50) is 490 nM.

With `COc1ccc(C(=O)Nc2ccc([N+](=O)[O-])cc2)cc1C(=O)Nc1ccc([N+](=O)[O-])cc1`, the IC50 is 750 nM.

Consider `COc1ccc(C(=O)Nc2ccccc2CC#N)cc1C(=O)Nc1ccccc1CC#N`, for which the concentration for half-maximal inhibition (IC50) was determined as 590 nM.

Regarding `COc1ccc(C(=O)NCc2ccccc2)cc1C(=O)NCc1ccccc1`, the half-maximal inhibitory concentration (IC50) turned out to be 580 nM.

On to `COc1ccc(C(=O)Nc2ccc(C(C)=O)cc2)cc1C(=O)Nc1ccc(C(C)=O)cc1`, for which the IC50 was found to be 670 nM.

As to `COc1ccc(C(=O)Nc2ccccc2)cc1C(=O)Nc1ccccc1`, the IC50 was found to be 770 nM.

Regarding `COc1ccc(C(=O)NCc2cccnc2)cc1C(=O)NCc1cccnc1` [PICOTAMIDE], the half-inhibitory concentration (IC50) amounted to 760 nM.

Regarding `COc1ccc(C(=O)Nc2ccccc2Cc2ccccc2)cc1C(=O)Nc1ccccc1Cc1ccccc1`, the IC50 is 20 nM.

Turning to `COc1ccc(C(=O)Nc2ccc(I)cc2)cc1C(=O)Nc1ccc(I)cc1`, the IC50 was 490 nM.

With `COc1ccc(C(=O)NCCc2ccccc2)cc1C(=O)NCCc1ccccc1`, the 50% inhibitory concentration (IC50) amounted to 240 nM.

As to `COc1cccc(NC(=O)c2ccc(OC)c(C(=O)Nc3cccc(OC)c3)c2)c1`, the concentration for half-maximal inhibition (IC50) was determined as 490 nM.

Consider `COc1ccc(C(=O)Nc2ccccc2F)cc1C(=O)Nc1ccccc1F`, for which the IC50 was 860 nM.

On to `CCOc1cccc(NC(=O)c2ccc(OC)c(C(=O)Nc3cccc(OCC)c3)c2)c1`, for which the half-inhibitory concentration (IC50) worked out at 810 nM.

With `COc1ccc(C(=O)Nc2ccc(C)cc2)cc1C(=O)Nc1ccc(C)cc1`, the IC50 was found to be 640 nM.

On to `COc1ccc(C(=O)Nc2ccccc2Br)cc1C(=O)Nc1ccccc1Br`, for which the IC50 was 660 nM.

A word on the IC50: it is the point on the concentration scale where inhibition reaches its midpoint.
